Consider 22 molecules from ChEMBL document CHEMBL5247675, “Antimicrobial Peptides Incorporating Halogenated Marine-Derived Amino Acid Substituents” (ACS Med Chem Lett, 2023).

Data set [1] is described as follows: Cytotoxicity against human HeLa cells assessed as reduction in cell viability incubated for 24 hrs by PrestoBlue assay. It counts as toxicity, cell-based. The method, boiled down: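 HeLa (human epithelial) cells were exposed to serial peptide dilutions from 1.4 to 87.5 μM for 24 h at 37 °C. Viability was read by PrestoBlue, and IC50 was taken from dose–response curves. There were two independent experiments, each in triplicate, reported as mean ± SD.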

Another data set concerns Cyberlindnera jadinii. Nature of the data set: Antimicrobial activity against clinical isolate Candida utilis SVB-Y1 assessed as reduction in microbial growth incubated for 48 hrs by CLSI protocol based broth microdilution method. It counts as functional. The following applies: Williopsis jadinii. The method, boiled down:
(§1)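 Clinical isolates of the fungi were subcultured from Auckland City Hospital. MICs were determined following Clinical and Laboratory Standards Institute recommended protocols.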
On the technique in general: Broth dilution looks for growth in wells or tubes with falling amounts of substance.

Another data set concerns Staphylococcus aureus. Nature of the data set: Antimicrobial activity against Staphylococcus aureus ATCC 29213 assessed as reduction in microbial growth incubated for 18 hrs by CLSI protocol based two fold serial dilution method. Type of data set: functional.
Another data set has as its system Escherichia coli. Nature of the data set: Antimicrobial activity against Escherichia coli ATCC 25922 assessed as reduction in microbial growth incubated for 18 hrs by CLSI protocol based two fold serial dilution method. Type of data set: functional.
Data set [2] in a line: Hemolytic activity in human RBC assessed as hemolysis rate at 100 uM incubated for 45 mins by spectrophotometric assay relative to control. It counts as toxicity, cell-based, Erythrocyte. The following applies: human red blood cells, read-out: Activity. The method, boiled down: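 Isolated, washed human erythrocytes were exposed to each compound at a single concentration of 100 μM. Percent hemolysis was recorded as a relative measure between compounds.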

The nature of data set [3]: Hemolytic activity in human RBC assessed as hemolysis rate incubated for 45 mins by spectrophotometric assay. It counts as toxicity, cell-based, Erythrocyte. The following applies: human red blood cells.
In another data set the test system is Aspergillus fumigatus. Nature of the data set: Antimicrobial activity against clinical isolate Aspergillus fumigatus SVB-F136 assessed as reduction in microbial growth incubated for 48 hrs by CLSI protocol based broth microdilution method. It counts as functional. In a few lines:
as §1

Another data set concerns Candida albicans. Nature of the data set: Antimicrobial activity against Candida albicans SC5314 assessed as reduction in microbial growth incubated for 48 hrs by CLSI protocol based broth microdilution method. It counts as functional.

Non-standard residues stand in square brackets, D forms with d. Residues, ends and D or L forms follow the SMILES beside them. *: point of attachment. Bip = N[C@@H](Cc1ccc(-c2ccccc2)cc1)C(=O)O; Lys(Me3) = C[N+](C)(C)CCCC[C@H](N)C(=O)O; NHPhenethyl = c1ccc(CCN*)cc1

Usually IC50 stands for the point on the concentration scale where inhibition reaches its midpoint. As usually defined, the MIC is the least concentration at which growth counts as inhibited. As a reminder, the EC50 is the concentration giving half of the maximal effect.

In the case of `CC(C)(C)c1cc(C(C)(C)C)c2[nH]c(C(C)(C)C)c(C[C@H](NC(=O)[C@@H](N)CCCNC(=N)N)C(=O)N[C@@H](CCCNC(=N)N)C(=O)NCCc3ccccc3)c2c1` [LTX-109], the IC50 at 24 h in data set [1] is 46.6 µM. Besides, the MIC turned out to be 2 µM in the data set on Cyberlindnera jadinii; 2 µM in the data set with Staphylococcus aureus; 2 µM with Escherichia coli; 8 µM with Aspergillus fumigatus; 4 µM in the data set with Candida albicans. For the same molecule, the hemolysis at 0.75 h, 100 µM in data set [2] was found to be 4.23%. In addition, in data set [3], the EC50 at 45 min came to 222 µM.
As for `CC1(C)S[C@@H]2[C@H](NC(=O)[C@H](N)c3ccc(O)cc3)C(=O)N2[C@H]1C(=O)O` [AMOXICILLIN], the MIC in the data set with Staphylococcus aureus came out at 4 µM; with Escherichia coli it was 16 µM.
As to `COc1c(Br)cc(CCNC(=O)[C@H](CCCNC(=N)N)NC(=O)[C@H](Cc2c[nH]c3cc(Br)ccc23)NC(=O)[C@@H](N)CCCNC(=N)N)cc1Br`, in data set [1], the IC50 at 24 h is > 87.5 µM. Also, the MIC with Cyberlindnera jadinii turned out to be 2 µM; in the data set with Staphylococcus aureus it was 8 µM; in the data set on Escherichia coli it was 16 µM; in the data set with Aspergillus fumigatus it was 16 µM; with Candida albicans it was 2 µM. In addition, the hemolysis at 0.75 h, 100 µM in data set [2] is 1.19%.
Take `N=C(N)NCCC[C@H](NC(=O)[C@@H](Cc1c[nH]c2cc(Br)ccc12)NC(=O)[C@@H](N)CCCNC(=N)N)C(=O)NCCc1ccccc1`: the MIC is 16 µM in the data set with Cyberlindnera jadinii; > 64 µM with Staphylococcus aureus; > 64 µM with Escherichia coli; > 64 µM in the data set on Aspergillus fumigatus; > 64 µM with Candida albicans. In addition, the hemolysis at 0.75 h, 100 µM in data set [2] was found to be 0.27%.
In the case of `COc1ccc(CCNC(=O)[C@H](CCCNC(=N)N)NC(=O)[C@H](Cc2ccc(-c3ccc(OC)c(Br)c3)cc2)NC(=O)[C@@H](N)CCCNC(=N)N)cc1Br`, the MIC with Cyberlindnera jadinii was 4 µM; in the data set with Staphylococcus aureus, > 64 µM; in the data set with Escherichia coli it was > 64 µM; with Aspergillus fumigatus, > 64 µM; with Candida albicans it was 32 µM. Besides, in data set [2], the hemolysis at 0.75 h, 100 µM is 0.29%.
`COc1c(Br)cc(C[C@H](NC(=O)[C@@H](N)CCCNC(=N)N)C(=O)N[C@@H](CCCNC(=N)N)C(=O)NCCc2c[nH]c3cc(Br)ccc23)cc1Br`: the MIC in the data set on Cyberlindnera jadinii, in the data set on Staphylococcus aureus, in the data set on Escherichia coli, in the data set with Aspergillus fumigatus and with Candida albicans was > 64 µM in each case.
For `COc1c(Br)cc(-c2ccc(C[C@H](NC(=O)[C@@H](N)CCCNC(=N)N)C(=O)N[C@@H](CCCNC(=N)N)C(=O)NCCc3ccccc3)cc2)cc1Br`, in data set [1], the IC50 at 24 h is > 87.5 µM. For the same molecule, the minimum inhibitory concentration (MIC) in the data set on Cyberlindnera jadinii came to 4 µM; in the data set with Staphylococcus aureus, 8 µM; in the data set with Escherichia coli, 16 µM; with Aspergillus fumigatus it was 16 µM; in the data set on Candida albicans it was 4 µM. For the same molecule, the hemolysis at 0.75 h, 100 µM in data set [2] was 1.38%.
As to `N=C(N)NCCC[C@H](NC(=O)[C@H](Cc1ccccc1)NC(=O)[C@@H](N)CCCNC(=N)N)C(=O)NCCc1ccccc1` (H-Arg-Phe-Arg-NHPhenethyl), the MIC in the data set on Cyberlindnera jadinii, in the data set with Staphylococcus aureus, with Escherichia coli, in the data set on Aspergillus fumigatus and with Candida albicans was > 64 µM in each case. Also, the hemolysis at 0.75 h, 100 µM in data set [2] was 0.33%.
On to `COc1c(Br)cc(CCNC(=O)[C@H](CCCNC(=N)N)NC(=O)[C@H](Cc2ccc(-c3cc(Br)c(OC)c(Br)c3)cc2)NC(=O)[C@@H](N)CCCNC(=N)N)cc1Br`, for which, in data set [1], the concentration for half-maximal inhibition (IC50) at 24 h is > 87.5 µM. Further, the MIC stood at 4 µM in the data set with Cyberlindnera jadinii; 4 µM in the data set on Staphylococcus aureus; 8 µM in the data set on Escherichia coli; 16 µM in the data set with Aspergillus fumigatus; 4 µM in the data set on Candida albicans. Further, in data set [2], the hemolysis at 0.75 h, 100 µM worked out at 1.62%.
With `COc1c(Br)cc(C[C@H](NC(=O)CCCCC[N+](C)(C)C)C(=O)N[C@@H](CCCNC(=N)N)C(=O)NCCc2ccccc2)cc1Br`, the MIC in the data set with Cyberlindnera jadinii, in the data set with Staphylococcus aureus, in the data set with Escherichia coli, with Aspergillus fumigatus and in the data set with Candida albicans was > 64 µM each time.
As to `COc1c(Br)cc(C[C@H](NC(=O)[C@@H](N)CCCNC(=N)N)C(=O)N[C@@H](CCCNC(=N)N)C(=O)NCCc2ccccc2)cc1Br`, the MIC is 8 µM in the data set with Cyberlindnera jadinii; > 64 µM in the data set on Staphylococcus aureus; > 64 µM in the data set on Escherichia coli; 64 µM in the data set with Aspergillus fumigatus; 16 µM in the data set on Candida albicans. Moreover, the hemolysis at 0.75 h, 100 µM in data set [2] worked out at 0.34%.
Take `C[N+](C)(C)CCCC[C@H](NC(=O)[C@H](Cc1ccc(-c2ccccc2)cc1)NC(=O)[C@@H](N)CCCC[N+](C)(C)C)C(=O)NCCc1ccccc1` (H-[Lys(Me3)]-[Bip]-[Lys(Me3)]-NHPhenethyl): the MIC in the data set on Cyberlindnera jadinii is 64 µM; in the data set with Staphylococcus aureus, > 64 µM; in the data set on Escherichia coli, > 64 µM; in the data set with Aspergillus fumigatus it was > 64 µM; in the data set on Candida albicans it was > 64 µM.
For `C[C@@H]1[C@H](O)[C@@H](C)/C=C/C=C/C=C/C=C/C=C/C=C/C=C/[C@H](O[C@@H]2O[C@H](C)[C@@H](O)[C@H](N)[C@@H]2O)C[C@@H]2O[C@](O)(C[C@@H](O)C[C@@H](O)[C@H](O)CC[C@@H](O)C[C@@H](O)CC(=O)O[C@H]1C)C[C@H](O)[C@H]2C(=O)O` [AMPHOTERICIN B], the minimum inhibitory concentration (MIC) in the data set with Cyberlindnera jadinii was 2 µM; with Aspergillus fumigatus, 4 µM; with Candida albicans, 1 µM.
As for POLYMYXIN B, the results for the MIC with Staphylococcus aureus and in the data set with Escherichia coli were > 64 µM and 0.0625 µM, respectively.
Consider `COc1c(Br)cc(CCNC(=O)[C@H](CCCCN)NC(=O)[C@H](Cc2cc(Br)c(OC)c(Br)c2)NC(=O)[C@@H](N)CCCCN)cc1Br`, for which the minimal inhibitory concentration (MIC) was 32 µM in the data set with Cyberlindnera jadinii; 64 µM in the data set with Staphylococcus aureus; > 64 µM in the data set with Escherichia coli; > 64 µM with Aspergillus fumigatus; > 64 µM in the data set on Candida albicans.
With `C[N+](C)(C)CCCCC[C@H](N)C(=O)N[C@@H](Cc1ccc(-c2ccccc2)cc1)C(=O)N[C@@H](CCCNC(=N)N)C(=O)NCCc1ccccc1`, the MIC with Cyberlindnera jadinii, with Staphylococcus aureus, in the data set on Escherichia coli, with Aspergillus fumigatus and in the data set on Candida albicans was > 64 µM each time.
For `C[N+](C)(C)CCCC[C@H](NC(=O)[C@H](Cc1ccc(-c2ccccc2)cc1)NC(=O)[C@@H](N)CCCNC(=N)N)C(=O)NCCc1ccccc1` (H-Arg-[Bip]-[Lys(Me3)]-NHPhenethyl), the MIC in the data set on Cyberlindnera jadinii, in the data set with Staphylococcus aureus, in the data set with Escherichia coli, in the data set on Aspergillus fumigatus and with Candida albicans was > 64 µM throughout.
For `COc1ccc(-c2ccc(C[C@H](NC(=O)[C@@H](N)CCCNC(=N)N)C(=O)N[C@@H](CCCNC(=N)N)C(=O)NCCc3ccccc3)cc2)cc1`, the IC50 at 24 h in data set [1] is > 87.5 µM. Besides, the MIC in the data set with Cyberlindnera jadinii is 2 µM; in the data set with Staphylococcus aureus, 32 µM; in the data set on Escherichia coli it was > 64 µM; with Aspergillus fumigatus, > 64 µM; in the data set with Candida albicans it was 2 µM. In addition, the hemolysis at 0.75 h, 100 µM in data set [2] worked out at 0.4%.
In the case of `N=C(N)NCCC[C@H](NC(=O)[C@H](Cc1c[nH]c2cc(Br)ccc12)NC(=O)[C@@H](N)CCCNC(=N)N)C(=O)NCCc1ccccc1`, the IC50 at 24 h in data set [1] was > 87.5 µM. In addition, the MIC is 8 µM with Cyberlindnera jadinii; > 64 µM with Staphylococcus aureus; > 64 µM in the data set with Escherichia coli; > 64 µM in the data set with Aspergillus fumigatus; 16 µM with Candida albicans. The hemolysis at 0.75 h, 100 µM in data set [2] is 0.29%.
As for `COc1c(Br)cc(CCNC(=O)[C@H](CCCNC(=N)N)NC(=O)[C@H](Cc2c[nH]c3ccccc23)NC(=O)[C@@H](N)CCCNC(=N)N)cc1Br`, the minimal inhibitory concentration (MIC) in the data set on Cyberlindnera jadinii was 8 µM; in the data set with Staphylococcus aureus, 64 µM; with Escherichia coli, > 64 µM; with Aspergillus fumigatus it was 64 µM; in the data set with Candida albicans, 8 µM. In addition, the hemolysis at 0.75 h, 100 µM in data set [2] amounted to 0.35%.
For the molecule `N=C(N)NCCC[C@H](NC(=O)[C@H](Cc1ccc(-c2cc(Br)c(O)c(Br)c2)cc1)NC(=O)[C@@H](N)CCCNC(=N)N)C(=O)NCCc1cc(Br)c(O)c(Br)c1`, the MIC with Cyberlindnera jadinii is 64 µM; in the data set on Staphylococcus aureus it was > 64 µM; in the data set with Escherichia coli, > 64 µM; with Aspergillus fumigatus, ≥ 64 µM; in the data set with Candida albicans, > 64 µM.
For the molecule `C[N+](C)(C)CCCC[C@H](N)C(=O)N[C@@H](Cc1ccc(-c2ccccc2)cc1)C(=O)N[C@@H](CCCNC(=N)N)C(=O)NCCc1ccccc1` (H-[Lys(Me3)]-[Bip]-Arg-NHPhenethyl), the minimum inhibitory concentration (MIC) with Cyberlindnera jadinii, in the data set on Staphylococcus aureus, in the data set with Escherichia coli, with Aspergillus fumigatus and with Candida albicans was > 64 µM in each case.
